Rows were chosen to be rich in hits. Some 2.3% of all compounds tested hit in one or more screens of this group.
TRPC4 potent: allosterically enhances the mouse TRPC4 cation channel; Q9QUQ5; HEK293 TRPC4beta/mu-opioid, DAMGO EC20, Fluo-4 Ca2+ flux; hits give high values; B-score at 10 µM; 0.42% of 310,000 active; AID 2227;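 active = B-score of calcium response area above 5 SD of library B-scores, with initial fluorescence ratio within 5 SD of library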;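 note: B-score of integrated fluorescence ratio over time as area under calcium response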
TRPC6 inhibitor: inhibitors of mouse TRPC6 channel | Q61143 | HEK293-TRPC6, membrane potential dye, ACh-evoked depolarization; hits give low values | B-score at 10 µM | 1.1% of 310,000 active;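 active = B-score under library mean minus 3 SD, initial fluorescence not abnormally high, positive integrated signal ratio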;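 note: B-score derived from integrated fluorescence ratio over the kinetic read; more negative B-score means stronger inhibition of depolarization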
TRPC4 agonist: activators of mouse TRPC4 channel | Q9QUQ5 | HEK293 TRPC4beta/mu-opioid, Fluo4 calcium fluorescence; hits give high values | B-score at 10 µM | 0.49% of 310,000 active;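 active = B-score above 5 SD of library B-scores, and initial fluorescence ratio not above library mean plus 5 SD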;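 note: positive B-score marks a calcium rise read as TRPC4 activation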
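Assay system: HEK293 cells stably co-expressing mouse TRPC4beta and mu-opioid receptor / Timing: Fluo4 dye loading 45 min at room temperature, 110 s recording / Signal: Fluo4 calcium-sensitive dye fluorescence, kinetic, 1 Hz baseline / Read-out: integrated baseline-normalised fluorescence ratio, converted to per-well B score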
TRPC6 activator: activators of mouse TRPC6 channel. HEK293-TRPC6 membrane potential dye fluorescence; hits give high values. Q61143. AID 2550. B-score at 10 µM. 0.13% of 310,000 active;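 active = B-score of the integrated fluorescence ratio above library mean plus 3 SD, and starting fluorescence ratio within library mean plus 5 SD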;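 note: higher score means more depolarization so channel activation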
TRPC4 block: TRPC4 (mouse) channel inhibition | B-score at 10 µM | Q9QUQ5 | 0.39% of 300,000 active | HEK293 TRPC4beta/mu-opioid, DAMGO-evoked Fluo4 calcium flux; hits give low values | AID 2247;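 active = B-score over 3 SD under the library average, no early fluorescence shift, positive overall ratio signal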
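Assay system: TRPC4beta/mu-opioid receptor HEK293 cell line; compound dosing: single concentration per test compound; detection: Fluo4 Ca2+ flux fluorescence; evaluation: per-well B score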
TRPC4 sel inh 2: mouse TRPC4 off-target activity of TRPC6 inhibitors, second screen; shares compounds with TRPC6 inhibitor; HEK293 TRPC4/MOR, membrane potential dye fluorescence; channel activated by saturating DAMGO dose; inhibition, % at 10 µM; 42% of 920 active; AID 2776;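 active = compounds whose fluorescence signal differed from control wells by over 3 SD, either direction, in both duplicate plates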
TRPC4 spec: selectivity of TRPC6 inhibitors: effect on mouse TRPC4; 61% of 920 active; shares compounds with TRPC6 inhibitor; HEK293 TRPC4/mu-opioid, membrane potential fluorescence; activity change, negative = inhibition, % at 10 µM;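 active = rise or fall in signal beyond 3 SD of buffer-only wells in both replicate plates, either sign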;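 note: integrated kinetic ratio of fluorescence range over baseline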
HEK293 MPD ctr 2-1: second counter-screen for TRPC6 inhibitors: parental HEK293 cells; 31% of 920 active; signal change vs control, % at 10 µM; shares compounds with TRPC6 inhibitor; parental HEK293 membrane potential dye fluorescence; maximal acetylcholine challenge after compound addition;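 active = membrane potential signal moving either way by over 3 SD of the maximum-effect control, in both duplicate plates, meaning non-specific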
HEK293 MPD ctr-1: parental HEK293 nonspecific activity of TRPC6 inhibitors; 60% of 920 active; membrane potential signal change, % at 10 µM; parental HEK293 membrane potential dye fluorescence; AID 2780; shares compounds with TRPC6 inhibitor;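 active = membrane potential signal shifting up or down by more than 3 SD of buffer-only wells, on both duplicate plates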
HEK293 MPD ctr-2: counter-screen for TRPC6 modulators: effect in parental HEK293 cells; shares compounds with TRPC6 inhibitor; membrane potential dye fluorescence; membrane potential signal change, % at 10 µM; 51% of 2,400 active; AID 488924;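 active = membrane potential signal moves up or down beyond 5 SD from buffer-only wells, on both duplicate plates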
HEK293 MPD ctr 2-2: second check of TRPC6 modulator effects in parental HEK293 cells; shares compounds with TRPC6 inhibitor; membrane potential dye fluorescence; after compound, maximal acetylcholine stimulation; inhibition, % at 10 µM; 14% of 2,400 active;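 active = membrane potential signal drops by more than 5 SD from the mean control signal, in both duplicate plates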;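 note: plate controls were acetylcholine ECmax control wells for no effect and buffer only wells for full effect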
TRPC4/MOR mod: tests whether TRPC6 modulators also affect mouse TRPC4. shares compounds with TRPC6 inhibitor. HEK293 TRPC4/mu-opioid, membrane potential fluorescence. percent change from control (negative = decrease, positive = increase), % at 10 µM. 69% of 2,400 active;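 active = membrane potential signal moved up or down beyond 5 SD of buffer control wells, in both duplicate plates, actives on both sides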;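 note: plate controls were assay buffer wells for no effect and DAMGO maximal-effect wells for full effect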
TRPC4 ctr inh 2: second selectivity test of TRPC6 modulators against mouse TRPC4; shares compounds with TRPC6 inhibitor; inhibition, % at 10 µM; 55% of 2,400 active; HEK293 TRPC4/mu-opioid, membrane potential dye fluorescence; stimulated with maximal-effect DAMGO; AID 488928;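 active = drop in membrane potential signal beyond 5 SD of the control wells in both duplicate plates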;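 note: TRPC4 counter screen for TRPC6 hits run under conditions tuned for TRPC6 not TRPC4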
TRPC6 block conf: mouse TRPC6 inhibitor confirmation | 43% of 3,300 active | inhibition, % at 10 µM | HEK293-TRPC6, membrane potential dye, ACh-evoked depolarization | shares compounds with TRPC6 inhibitor;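 active = fluorescence ratio falls more than 5 SD below the full-stimulation control mean, in both duplicate runs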;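 note: integrated fluorescence ratio of peak minus minimum over baseline after agonist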
TRPC6 act confirm: mouse TRPC6 activator confirmation; shares compounds with TRPC6 inhibitor; HEK293-TRPC6 membrane potential dye fluorescence, FDSS; activation, % at 10 µM; 11% of 2,800 active;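 active = ratio signal rise beyond 5 SD above unstimulated control wells' mean, seen in both duplicate runs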;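 note: plate controls were buffer EC0 wells for no effect and acetylcholine ECmax response for full effect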
An asterisk follows results filed as active; i = inactive; · = no result shown; + = active, no number.

SMILES | TRPC4 potent | TRPC6 inhibitor | TRPC4 agonist | TRPC6 activator | TRPC4 block | HEK293 MPD ctr-2 | HEK293 MPD ctr 2-2 | TRPC4/MOR mod | TRPC4 ctr inh 2 | TRPC6 block conf | TRPC6 act confirm | others
CCC(=O)N1CCN(c2ccccc2NC(=O)c2cccs2)CC1 | i | i | i | i | i | · | · | · | · | · | ·
Brc1ccc(Oc2ncc(CN3CCN(c4ccccc4)CC3)s2)cc1 | i | -5.4* | i | i | i | i | i | i | i | i | i
COc1ccc(CN2CCN(Cc3ccc(C)cc3)CC2)c(OC)c1 | i | i | i | i | i | · | · | · | · | · | ·
Cn1c(/C=N/Nc2nc3ccccc3[nH]2)nc2ccccc21 | i | -9.7* | i | i | i | i | i | -10%* | i | i | i
O/C(=C\c1nc2ccccc2nc1/C=C(\O)c1ccccc1)c1ccccc1 | i | i | i | 13* | i | 268%* | i | i | i | i | i
CC(=O)c1ccccc1OCC(O)CN1CCN(CCN2C(=O)c3cccc4cccc(c34)C2=O)CC1 (stereo not given) | i | i | i | i | i | · | · | · | · | · | ·
OCCN1CCN(c2nc(NCc3ccco3)c3ccccc3n2)CC1 | i | -6* | i | i | i | -228%* | i | -38%* | 57%* | i | i
COc1ccc(NC(=O)C2CCCN(CCCc3ccccc3)C2)cc1OCC(C)C (stereo not given) | i | -7.3* | i | i | i | · | · | · | · | i | i | TRPC4 sel inh 2=76%*;TRPC4 spec=i;HEK293 MPD ctr 2-1=226%*;HEK293 MPD ctr-1=i
COc1ccc(/C=C/C(=O)Nc2ccccc2C(=O)NCC(c2ccc(OC)cc2)N(C)C)cc1 (stereo not given) | i | -6.8* | 48* | i | -7* | · | · | · | · | i | i | TRPC4 sel inh 2=12%*;TRPC4 spec=49%*;HEK293 MPD ctr 2-1=i;HEK293 MPD ctr-1=i
O=C(Nc1ccc(-c2nc3ccccc3[nH]2)cc1)c1cccc(N2C(=O)CCC2=O)c1 | i | i | i | i | i | · | · | · | · | · | ·
COCC(=O)N(Cc1cc2cccc(C)c2[nH]c1=O)c1ccccc1 | i | i | i | i | i | · | · | · | · | · | ·
CCCCCCCCCCCCOC(=O)C[N+](C)(C)C | i | -6.9* | i | i | -6* | · | · | · | · | 56%* | i | TRPC4 sel inh 2=i;TRPC4 spec=0.8%*;HEK293 MPD ctr 2-1=324%*;HEK293 MPD ctr-1=i
CC(=O)Nc1ccccc1OCC(=O)NCC(F)(F)F | i | i | i | i | i | · | · | · | · | · | ·
COc1ccc2[nH]c3c(C)c4ccncc4c(C)c3c2c1 | i | -6.2* | i | i | i | -159%* | i | -43%* | 33%* | i | i
O=C(CCc1nc2ccccc2c(=O)[nH]1)N1CCN(C/C=C/c2ccccc2)CC1 | i | i | i | i | i | · | · | · | · | · | ·
CCN(Cc1ccncc1)C(=O)C(CO)c1ccccc1 (stereo not given) | i | -5.7* | i | i | i | i | 66%* | i | i | 82%* | i
N#Cc1ccc2[nH]c(CO)c(-c3ccccc3)c2c1 | i | -5.4* | i | i | i | -84%* | i | -27%* | 45%* | i | i
COC(=O)c1ccc(/C=N/NC(=S)NCCN2CCOCC2)cc1 | i | i | i | i | i | · | · | · | · | · | ·
COC(=O)c1ccsc1NC(=O)CN1CCN(Cc2ccc3c(c2)OCO3)CC1 | i | -6.7* | i | i | i | · | · | · | · | i | · | TRPC4 sel inh 2=i;TRPC4 spec=19%*;HEK293 MPD ctr 2-1=389%*;HEK293 MPD ctr-1=16%*
Cc1nc(S(=O)(=O)Nc2ccccc2C(=O)NCC2CC2)cn1C | i | i | i | i | i | · | · | · | · | · | ·
Clc1cccc(OCCCn2ccnc2)c1 | i | i | i | i | i | · | · | · | · | · | ·
COc1ccc(CCNC(=O)c2cc3c(=O)n4ccccc4nc3n(CC3CCCO3)c2=N)cc1OC (stereo not given) | i | -5* | i | i | i | 106%* | i | 12%* | i | 46%* | ·
COc1ccccc1Nc1c2ccccc2nc2ccccc12 | i | -6.7* | i | i | i | -182%* | i | -36%* | 68%* | 50%* | i
O=C(C1COc2ccccc2O1)N1CCN(c2ccccc2Cl)CC1 (stereo not given) | i | i | i | i | i | · | · | · | · | · | ·
O=C(c1ccc(Cl)cc1)N(Cc1ccco1)C1CCS(=O)(=O)C1 (stereo not given) | i | i | i | i | i | · | · | · | · | · | ·
CCCC(C)C(=O)Nc1nc(C)c(-c2csc(Nc3ccc(Cl)cc3)n2)s1 (stereo not given) | i | -6* | i | i | i | i | i | i | i | i | i
Cc1ccc(C(=O)N2CCN(S(=O)(=O)c3ccc(C)cc3)CC2)cc1 | i | -5.1* | i | i | i | i | i | i | i | 79%* | ·
COc1cc(CN2CCN(Cc3ccc(SC)cc3)CC2)cc(OC)c1O | i | i | i | i | i | · | · | · | · | · | ·
Cc1ccc(OCCCC(=O)Nc2nc3ccccc3[nH]2)cc1 | i | -7* | i | i | i | i | i | i | i | i | i

Assay outcomes as filed in PubChem BioAssay.
